Assay results as given in ChEMBL document CHEMBL1123074, “Aromatase inhibitors. Synthesis and biological activity of androstenedione derivatives” (J Med Chem, 1985).

How the values were obtained:
Aromatase [1] = target: T1, Aromatase (Homo sapiens, UniProt P11511); experiment: Percent inhibition of human placental Cytochrome P450 19A1 at 3:1 inhibitor: androstenedione (0.7 uM) ratio
T1 sequence (P11511 whole entry): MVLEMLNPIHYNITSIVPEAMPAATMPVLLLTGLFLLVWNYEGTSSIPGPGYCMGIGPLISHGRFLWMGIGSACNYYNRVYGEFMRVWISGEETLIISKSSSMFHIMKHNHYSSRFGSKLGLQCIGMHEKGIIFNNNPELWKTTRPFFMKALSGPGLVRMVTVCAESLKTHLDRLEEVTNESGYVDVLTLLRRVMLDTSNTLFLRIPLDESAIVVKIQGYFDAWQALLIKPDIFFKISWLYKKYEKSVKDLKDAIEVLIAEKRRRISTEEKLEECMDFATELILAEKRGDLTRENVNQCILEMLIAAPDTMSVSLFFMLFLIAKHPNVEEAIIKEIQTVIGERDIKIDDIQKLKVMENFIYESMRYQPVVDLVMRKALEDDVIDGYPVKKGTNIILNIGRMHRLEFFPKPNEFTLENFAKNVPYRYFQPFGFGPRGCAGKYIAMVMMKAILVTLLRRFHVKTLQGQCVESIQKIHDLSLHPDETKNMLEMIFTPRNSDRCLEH
Outline: (§1)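 Human term placental microsomes (0.3-0.9 mg protein) incubated with test compound at stated inhibitor:substrate ratio, [4-14C]androstenedione, 0.7 μM androstenedione and NADPH-generating system (NADP, glucose 6-phosphate, glucose-6-phosphate dehydrogenase) in 0.1 M phosphate buffer pH 7.4, 30 min, 37 °C under oxygen. Stopped with [6,7-3H2]estradiol/estrone recovery markers and carriers; estrogens extracted, TLC-purified, quantified versus control.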

Aromatase [2] = target: T1, Aromatase; experiment: Percent inhibition of human placental Cytochrome P450 19A1 at 1:1 inhibitor: androstenedione (0.7 uM) ratio; outline: as §1
Aromatase [3] = target: T1, Aromatase; experiment: Percent inhibition of human placental Cytochrome P450 19A1 at 6:1 inhibitor: androstenedione (0.7 uM) ratio; outline: as §1

| Structure (SMILES) | Inhibition (Aromatase [1]) [%] | Inhibition (Aromatase [2]) [%] | Inhibition (Aromatase [3]) [%] |
| --- | --- | --- | --- |
| CC12CCC3C(C=CC4=C(O)C(=O)CCC43C)C1CCC2=O (stereo unspecified) | 30 | 8 | – |
| C[C@]12CCC(=O)C(O)=C1CC[C@@H]1[C@@H]2CC[C@]2(C)C(=O)CC[C@@H]12 [FORMESTANE] | 91 | 89 | – |
| CC(=O)OC1=C2CCC3C4CCC(=O)C4(C)CCC3C2(C)CCC1=O (stereo unspecified) | 90 | 81 | – |
| C[C@]12C=CC(=O)C=C1C=C[C@@H]1[C@@H]2CC[C@]2(C)C(=O)CC[C@@H]12 | 83 | 69 | – |
| CC12CCC3C(CCC4=C(Cl)C(=O)CCC43C)C1CCC2=O (stereo unspecified) | 9 | – | 43 |
| CC12CCC3C(CC(=O)C4=CC(=O)CCC43C)C1CCC2=O (stereo unspecified) | 78 | – | – |
| COC1=C2CCC3C4CCC(=O)C4(C)CCC3C2(C)CCC1=O (stereo unspecified) | 7 | – | 28 |
| CC12C=CC(=O)C(O)=C1CCC1C2CCC2(C)C(=O)CCC12 (stereo unspecified) | 84 | 66 | – |
| CC12CCC3C(CCC4=C(OC(=O)CCC(=O)O)C(=O)CCC43C)C1CCC2=O (stereo unspecified) | 70 | – | – |
